From PMC3308013 (Journal of Immunology (Baltimore, Md. : 1950), 2011)
Where no end group is shown, it is not given here.

The sequences below were run against H-2 Db (Mus musculus, UniProt P01899) (assay: MHC peptide binding competition assay, purified H-2 Db).
Method in brief: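 Peptides radiolabelled by chloramine T; 1–10 nM label co-incubated at room temperature for 2 d with 1 μM to 1 nM purified H-2 Db, 1–3 μM human β2-microglobulin and protease inhibitors. Complexes captured on 28-14-8s Ab-coated plates; bound cpm counted. Test peptide at six concentrations over a 100,000-fold range, ≥3 independent assays; IC50 = concentration giving 50% inhibition of label binding.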

H-2 Db, sequence (P01899 25-362): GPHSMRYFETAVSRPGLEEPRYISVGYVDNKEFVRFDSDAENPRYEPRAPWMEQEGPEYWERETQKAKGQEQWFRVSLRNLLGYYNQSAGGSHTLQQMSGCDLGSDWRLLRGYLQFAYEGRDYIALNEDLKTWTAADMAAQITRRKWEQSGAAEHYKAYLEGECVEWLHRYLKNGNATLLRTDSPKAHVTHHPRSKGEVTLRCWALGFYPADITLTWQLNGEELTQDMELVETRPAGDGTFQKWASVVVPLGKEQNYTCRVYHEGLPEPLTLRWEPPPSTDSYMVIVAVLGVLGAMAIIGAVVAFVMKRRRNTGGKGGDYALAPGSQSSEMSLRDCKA
H-2 Db, sequence (P61769 21-119, further chain): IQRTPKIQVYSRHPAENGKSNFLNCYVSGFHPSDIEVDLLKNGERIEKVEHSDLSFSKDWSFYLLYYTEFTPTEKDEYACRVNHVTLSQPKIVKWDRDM

**Q.** Which IC50 does the source give for AAIENYVRF [AAIENYVRF] here?
**A.** Its IC50 is 38 nM.

**Q.** How did the IC50 turn out when AVCINNTFL [AVCINNTFL] was run?
**A.** The IC50 was 450 nM.

**Q.** FAFVNAAHA [FAFVNAAHA] was tested. Which IC50 did it give?
**A.** The IC50 was 4.9 nM.

**Q.** FGLLNYALV [FGLLNYALV] was tested. Which IC50 did it give?
**A.** The IC50 was 1 nM.

**Q.** For FLPRLGTEL [FLPRLGTEL], which IC50 is on record?
**A.** The IC50 was 3050 nM.

**Q.** GAMRAVVPI [GAMRAVVPI] was tested. Which IC50 did it give?
**A.** The IC50 was 499 nM.

**Q.** With LAVVLWSLL [LAVVLWSLL] as the sequence, how does the IC50 read?
**A.** The IC50 was 2780 nM.

**Q.** How did the IC50 turn out when SARMLGDVM [SARMLGDVM] was run?
**A.** Its IC50 is 9210 nM.

**Q.** With WMKMNQTLL [WMKMNQTLL] as the sequence, how does the IC50 read?
**A.** The IC50 was 131 nM.

**Q.** Which IC50 does the source give for YQPLLSNTL [YQPLLSNTL] here?
**A.** Its IC50 is 5150 nM.

**Q.** With YSVENVGLL [YSVENVGLL] as the sequence, how does the IC50 read?
**A.** Its IC50 is 1.9 nM.

These sequences were tested against H-2 Kb (Mus musculus, UniProt P01901) (assay: MHC peptide binding competition assay, purified H-2 Kb).
H-2 Kb, sequence (P01901 22-369): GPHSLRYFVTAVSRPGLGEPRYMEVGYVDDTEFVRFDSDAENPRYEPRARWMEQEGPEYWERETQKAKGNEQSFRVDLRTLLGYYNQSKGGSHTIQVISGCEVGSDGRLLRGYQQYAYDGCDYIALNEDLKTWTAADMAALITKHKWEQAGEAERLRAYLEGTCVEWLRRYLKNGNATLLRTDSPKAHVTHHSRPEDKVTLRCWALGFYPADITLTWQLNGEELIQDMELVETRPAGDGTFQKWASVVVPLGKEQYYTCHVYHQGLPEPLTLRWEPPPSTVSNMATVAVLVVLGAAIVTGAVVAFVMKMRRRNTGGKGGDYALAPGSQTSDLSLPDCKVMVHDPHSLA
H-2 Kb, sequence (P61769 21-119 partner): as the sequence (P61769 21-119, further chain) above

**Q.** GAINFINL [GAINFINL] was tested. Which IC50 did it give?
**A.** The IC50 was 6.2 nM.

**Q.** Which IC50 does the source give for INNTFLHL [INNTFLHL] here?
**A.** The IC50 was 2 nM.

**Q.** How did the IC50 turn out when LGYAYINS [LGYAYINS] was run?
**A.** The IC50 was 10 nM.

**Q.** How did the IC50 turn out when QTFDFGRL [QTFDFGRL] was run?
**A.** Its IC50 is 2.1 nM.

**Q.** With SFYRFLFA [SFYRFLFA] as the sequence, how does the IC50 read?
**A.** Its IC50 is 64 nM.

**Q.** How did the IC50 turn out when YRFLFAFL [YRFLFAFL] was run?
**A.** Its IC50 is 5.4 nM.
